Where two headings read alike, the source gives them in different places.
What was measured:
[1] = format: in vivo, human
[2] = tested on: human liver microsome (HLM); assay: In vitro metabolism in human liver microsomes; format: in vitro ADME; details: substrate 6 μM, 60 minutes; for effect of NBN and ketoconazole together on metabolism by HLM: 10 μM NBN + 2 μM ketoconazole
Outline: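 Human liver microsomes at 1 mg/mL in 50 mM potassium phosphate (pH 7.4) with 1 mM NADPH and 6 μM substrate; final methanol 0.5% (v/v). Inhibitors came from DMSO stocks (DMSO at most 0.5% v/v). NBN at 10 μM and ketoconazole at 2 μM were added with the substrate. Incubated at 37°C for 1 hour, then extracted and quantitated. Three or more independent experiments.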

CYP 2C19 = CYP 2C19 (Homo sapiens, UniProt P33261); assay: Incubation of D or DA with recombinant human CYP 2C19; format: in vitro ADME; details: for conversion to DOH or metabolites by 2C19 in the absence of NADPH: incubated in the absence of NADPH; for average velocity of 2C19 in the first 10 minutes: recombinant 2C19, substrate 6 μM
[3] = format: in vivo; details: mice, ABT vs. no ABT
CYP 3A4 = CYP 3A4 (Homo sapiens, UniProt P08684); assay: Incubation of D or DA with recombinant human CYP 3A4; format: in vitro ADME; details: recombinant 3A4; substrate 6 μM
[4] = ref Zhang et al., 2015, cited from earlier work
3A4 = details: 1 μM ketoconazole; corresponding probe reaction; ref Linder et al., 2009; cited from earlier work
2C19 = details: 10 μM NBN; corresponding probe reaction; ref Linder et al., 2009; cited from earlier work
[5] = rats; ref Song et al., 2011; cited from earlier work
[6] = rats, ref Li et al., 2013b, cited from earlier work

Sequence of CYP 2C19 (P33261 whole entry): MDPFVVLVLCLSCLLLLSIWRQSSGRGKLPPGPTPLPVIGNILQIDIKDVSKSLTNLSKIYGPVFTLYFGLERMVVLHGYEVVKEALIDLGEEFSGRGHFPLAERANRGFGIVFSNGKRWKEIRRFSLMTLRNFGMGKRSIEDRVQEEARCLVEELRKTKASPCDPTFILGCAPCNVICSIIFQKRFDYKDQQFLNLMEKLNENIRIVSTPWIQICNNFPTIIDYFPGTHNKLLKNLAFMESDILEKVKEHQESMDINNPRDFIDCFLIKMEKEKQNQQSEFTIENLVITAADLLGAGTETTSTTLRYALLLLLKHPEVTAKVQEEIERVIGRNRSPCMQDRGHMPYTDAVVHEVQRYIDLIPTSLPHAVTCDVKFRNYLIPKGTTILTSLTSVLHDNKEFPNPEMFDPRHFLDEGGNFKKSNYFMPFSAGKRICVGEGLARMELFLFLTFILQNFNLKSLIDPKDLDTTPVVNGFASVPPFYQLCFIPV
Sequence of CYP 3A4 (P08684 whole entry): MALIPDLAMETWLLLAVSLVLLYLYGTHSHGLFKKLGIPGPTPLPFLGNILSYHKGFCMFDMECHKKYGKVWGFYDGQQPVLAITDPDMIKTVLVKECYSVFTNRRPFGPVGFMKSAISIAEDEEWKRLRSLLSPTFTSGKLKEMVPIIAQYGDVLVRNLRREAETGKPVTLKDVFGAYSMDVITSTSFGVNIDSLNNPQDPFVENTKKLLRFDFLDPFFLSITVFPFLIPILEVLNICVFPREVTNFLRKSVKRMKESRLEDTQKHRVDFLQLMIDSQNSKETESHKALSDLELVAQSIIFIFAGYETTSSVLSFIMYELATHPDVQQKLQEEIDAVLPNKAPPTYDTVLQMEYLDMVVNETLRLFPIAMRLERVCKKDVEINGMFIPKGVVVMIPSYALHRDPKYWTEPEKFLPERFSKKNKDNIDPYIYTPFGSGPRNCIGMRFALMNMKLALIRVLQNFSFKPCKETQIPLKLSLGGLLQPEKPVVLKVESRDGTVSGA

| Compound | effect of NBN and ketoconazole together on metabolism by HLM [2] | conversion to DOH or metabolites by 2C19 in the absence of NADPH (CYP 2C19) | average velocity of 2C19 in the first 10 minutes (CYP 2C19) | increase of plasma level by ABT pretreatment ([3]; 1 hour after D/DA dose) | increase of prostate content by ABT pretreatment ([3]; 1 hour after D/DA dose) | increase of plasma level by ABT pretreatment ([3]; 2 hours after D/DA dose) | increase of prostate content by ABT pretreatment ([3]; 2 hours after D/DA dose) | average velocity of 3A4 in the first 10 minutes (CYP 3A4) | also measured |
| --- | --- | --- | --- | --- | --- | --- | --- | --- | --- |
| CC(=O)N1CCN(c2ccc(OCC3COC(Cn4ccnc4)(c4ccc(Cl)cc4Cl)O3)cc2)CC1 (centres unmarked) [ketoconazole] | – | – | – | – | – | – | – | – | inhibition of 3A4 activity in HLM (3A4): 59% |
| CCC1(c2ccccc2)NC(=O)N(Cc2ccccc2)C1=O (single isomer, unassigned; (+)) [NBN, (+)-N-3-benzylnirvanol] | – | – | – | – | – | – | – | – | inhibition of 2C19 activity in HLM (2C19): 55% |
| CC1(C)Oc2cc3oc(=O)ccc3cc2C[C@@H]1O [DOH, decursinol] | – | – | – | 1.5–2 fold | 1.5–2 fold | 1.5–2 fold | 1.5–2 fold | – | absorption (AUC-oral dose vs. AUC-i.v.) [5]: ~ 45%; urinary excretion of free DOH, share of D/DA ingested ([4]; human subjects): < 1%; AUC of plasma DOH ([6]; equal moles by oral gavage): 65012 ng·h/mL; AUC ratio, DOH group vs. D/DA group ([6]; equal moles by oral gavage): ~ 2.4 fold; tmax of plasma DOH peak ([6]; oral gavage): ~ 0.7 h |

The next lines start with results.

| effect of NBN and ketoconazole together on metabolism by HLM [2] | conversion to DOH or metabolites by 2C19 in the absence of NADPH (CYP 2C19) | average velocity of 2C19 in the first 10 minutes (CYP 2C19) | increase of plasma level by ABT pretreatment ([3]; 1 hour after D/DA dose) | increase of prostate content by ABT pretreatment ([3]; 1 hour after D/DA dose) | increase of plasma level by ABT pretreatment ([3]; 2 hours after D/DA dose) | increase of prostate content by ABT pretreatment ([3]; 2 hours after D/DA dose) | average velocity of 3A4 in the first 10 minutes (CYP 3A4) | Compound | also measured |
| --- | --- | --- | --- | --- | --- | --- | --- | --- | --- |
| additive manner | not able to convert | 60 pmol D or DA per minute per pmol CYP | 30 fold | 18 fold | 30 fold | 48 fold | 5 pmol per minute per pmol CYP | C/C=C(/C)C(=O)O[C@H]1Cc2cc3ccc(=O)oc3cc2OC1(C)C [DA, decursinol angelate] | effect of 2C19*17 allele on plasma AUC0–48h ([1]; human subjects by CYP SNP genotype): trend of gene-dose effect; plasma AUC0–48h compared among three racial groups (Caucasian, Hispanic, Asian) ([1]; human subjects, Kruskal-Wallis test, p<0.05): statistically different among three groups; effect of 3A4 inhibitor ketoconazole (KCZ) on metabolism by HLM ([2]; 2 μM ketoconazole, 1 mg/mL HLM): greater extent of inhibition of DA conversion to DOH and metabolite N8; variation in the Cmax and AUC0–48h among subjects ([4]; healthy human subjects, single dose): ≤ 60 fold |
| additive manner | not able to convert | 60 pmol D or DA per minute per pmol CYP | 32 fold | 61 fold | 26 fold | 61 fold | 4 pmol per minute per pmol CYP | CC(C)=CC(=O)O[C@H]1Cc2cc3ccc(=O)oc3cc2OC1(C)C [D, decursin] | effect of 2C19 inhibitor NBN on metabolism by HLM ([2]; 10 μM NBN, 1 mg/mL HLM): retarded the disappearance of D |
